pIC50: −log10 of the molar value. ≈ marks a conversion by molar mass, not a printed value. Square brackets hold non-standard residues; d marks the D form. Peptide text beside a SMILES is read from it. Nphe = O=C(O)CNCc1ccccc1
Key:
[1] = system: Escherichia coli; assay: Antibacterial activity against multidrug resistant ESBL producing Escherichia coli isolate after 16 to 20 hrs by broth microdilution assay; format: functional
[2] = Therapeutic index, ratio of HC10 for human erythrocyte cells to MIC for multidrug resistant bacterial strains; conditions: read-out: TI
Summary of the method: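 TI = hemolytic activity divided by median of MIC values. Hemolysis: washed fresh human RBCs (1% v/v in TBS, pH 7.2) with 2-fold oligomer dilutions (1–128 μM), 37 °C, 1 h; supernatant OD 405 nm; melittin 400 μg/mL = 100%, TBS = 0%. HA = concentration giving ≥10% lysis. MICs by broth microdilution, 35 °C, 16–20 h.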

[3] = system: Escherichia coli; assay: Antibacterial activity against multidrug resistant NDM-1 producing Escherichia coli isolate after 16 to 20 hrs by broth microdilution assay; format: functional
[4] = system: Staphylococcus aureus; assay: Antibacterial activity against methicillin-resistant Staphylococcus aureus isolate after 16 to 20 hrs by broth microdilution assay; format: functional
[5] = system: Klebsiella pneumoniae; assay: Antibacterial activity against multidrug resistant NDM-1 producing Klebsiella pneumoniae isolate after 16 to 20 hrs by broth microdilution assay; format: functional
[6] = Hemolytic activity against human RBCs after 1 hr by spectrophotometry; format: ADME, cell-based; conditions: erythrocyte
Summary of the method: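 Freshly drawn human erythrocytes washed in TBS (pH 7.2, 10 mM Tris, 150 mM NaCl), 1% v/v suspension mixed with 2-fold serial dilutions (1−128 μM) in water; 1 h at 37 °C. After pelleting, supernatant diluted 1:1 with water and hemoglobin read at OD 405 nm. Melittin (400 μg/mL) = 100%, TBS = 0%. Value is the lowest concentration giving ≥10% lysis.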

[7] = system: HeLa; assay: Cytotoxicity against human HeLa cells assessed as growth inhibition after 1 hr; format: cell-based
Summary of the method: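 HeLa cells seeded at 9000 per well, cultured 24 h; at 80−100% confluency washed with HBSS and exposed 1 h (37 °C, 50 rpm) to 2-fold serial dilutions in EMEM. After washing, MTS/PMS (240/2.4 μg/mL) in HBSS added for 1.5 h; formazan read at 492 nm. 0.2% SDS = 0%, EMEM alone = 100%. Test range 1−128 or 8−1024 μM; IC50 reported.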

[8] = system: Escherichia coli; assay: Antibacterial activity against Escherichia coli ATCC 25922 after 16 to 20 hrs by broth microdilution assay; format: functional
[9] = Proteolytic stability of compound in presence of Pronase by reverse phase HPLC analysis; format: ADME
Summary of the method: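 Oligomer (2 mg/mL solution, 250 μL) incubated with Pronase (1.0 mg/mL solution, 50 μL) in 10 mM Tris pH 7.5 (1.2 mL); enzyme activity first confirmed on Nα-benzoyl arginine. Degradation followed by analytical reverse-phase HPLC (10−60% B) at 6, 12, 18 and 50 h; degradation product identified by HRMS.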

[10] = system: Escherichia coli; assay: Antibacterial activity against multidrug resistant Amp-C producing Escherichia coli isolate after 16 to 20 hrs by broth microdilution assay; format: functional
[11] = system: Klebsiella pneumoniae; assay: Antibacterial activity against multidrug resistant KPC producing Klebsiella pneumoniae isolate after 16 to 20 hrs by broth microdilution assay; format: functional

Question: With `CC(=O)N[C@@H](CCCCN)C(=O)N(CC(=O)N[C@@H](CCCCN)C(=O)N(CC(=O)N[C@@H](CCCCN)C(=O)N(CC(=O)N[C@@H](CCCCN)C(=O)N(CC(=O)N[C@@H](CCCCN)C(=O)N(CC(=O)N[C@@H](CCCCN)C(=O)N(CC(=O)N[C@@H](CCCCN)C(=O)N(CC(=O)N[C@@H](CCCCN)C(=O)N(CC(N)=O)Cc1ccccc1)Cc1ccccc1)Cc1ccccc1)Cc1ccccc1)Cc1ccccc1)Cc1ccccc1)Cc1ccccc1)Cc1ccccc1` (Ac-K[Nphe]K[Nphe]K[Nphe]K[Nphe]K[Nphe]K[Nphe]K[Nphe]K[Nphe]-NH2) as the compound, how does the MIC [1] read?
Answer: 8 µM (≈ 18.1 µg/mL)

Question: And the selectivity ratio [2]?
Answer: > 21

Question: And the MIC [3]?
Answer: 2 µM (≈ 4.52 µg/mL)

Question: What about the MIC [4] of the same compound?
Answer: 256 µM (≈ 579 µg/mL)

Question: And the MIC [5]?
Answer: 128 µM (≈ 290 µg/mL)

Question: What about the HC10 [6] of the same compound?
Answer: > 128 µM

Question: What about the pIC50 [7] of the same compound?
Answer: 4.00

Question: And the MIC [8]?
Answer: 4 µM (≈ 9.05 µg/mL)

Question: And the Stability [9]?
Answer: Stable

Question: And the MIC [10]?
Answer: 8 µM (≈ 18.1 µg/mL)

Question: What about the MIC [11] of the same compound?
Answer: 128 µM (≈ 290 µg/mL)

From ChEMBL document CHEMBL2169776, “Antimicrobial activity of peptidomimetics against multidrug-resistant Escherichia coli: a comparative study of different backbones” (J Med Chem, 2012)
